Published values pooled from the literature.
Protocols differ between the studies behind these lines.
Target: Aurora kinase C (AURKC, Homo sapiens, UniProt Q9UQB9)
Sequence (Q9UQB9 1-309, as in one of the studies): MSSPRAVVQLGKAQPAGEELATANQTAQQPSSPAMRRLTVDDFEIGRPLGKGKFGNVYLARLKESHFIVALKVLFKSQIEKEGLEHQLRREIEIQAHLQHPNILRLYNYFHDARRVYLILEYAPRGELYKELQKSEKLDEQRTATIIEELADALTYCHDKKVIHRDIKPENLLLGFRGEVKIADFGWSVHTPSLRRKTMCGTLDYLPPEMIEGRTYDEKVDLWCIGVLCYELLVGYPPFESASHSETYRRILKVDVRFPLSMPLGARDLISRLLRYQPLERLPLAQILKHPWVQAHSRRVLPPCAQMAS

COc1cc2ncnc(Nc3ccc(Oc4ccccc4)cc3C)c2cc1OC  inhibition (enzyme activity; inhibitor; 1 µM): 1%
CCCCN(CCCC)C(=O)CN1C[C@H](c2cc(OC)c3c(c2)OCO3)[C@@H](C(=O)O)[C@@H]1CC(C)(C)CCC  remaining binding (cell-free assay; competition with immobilised ligand; 1 µM): 100%
CC(C)(C)c1nc(-c2cccc(NS(=O)(=O)c3c(F)cccc3F)c2F)c(-c2ccnc(N)n2)s1  remaining activity (enzyme activity; inhibitor; radiometric; 1 µM): 92%
CN(C)C(=O)Cn1cc(-c2nc([C@@](C)(c3ccc(-c4cnc(N)nc4)cc3)C3CC3)no2)cn1  remaining binding (cell-free assay; competition with immobilised ligand; 1 µM): 100%
COc1cc2nccc(Oc3ccc(NC(=O)c4c5n(n(-c6ccc(F)cc6)c4=O)CCCC5)cc3)c2cc1OC  inhibition (enzyme activity; inhibitor; 0.1 µM): 24%
Cc1ccc(NC(=O)c2ccc(C)c(C(F)(F)F)c2)cc1C#Cc1nn(C2CCC(O)CC2)c2ncnc(N)c12 (centres unmarked)  remaining signal (cell-free assay; 10 µM): 101%
CNC(=O)c1cc(Oc2ccc(NC(=O)Nc3ccc(Cl)c(C(F)(F)F)c3)cc2)ccn1  remaining signal (cell-free assay; 0.5 µM): 106%
CCC(=O)N[C@H]1CC[C@@H](C(=O)N(C)c2ccc(-c3nc4ccccc4o3)cc2)C1  remaining binding (cell-free assay; competition with immobilised ligand; 1 µM): 100%
CCN(CC)c1ccc(C2=NNC(=O)CC2C)cc1[N+](=O)[O-] (centres unmarked)  remaining activity (enzyme activity; inhibitor; 10 µM): 122%
CC(C)(O)[C@H]1CC[C@H](Nc2ccc3ncc(-c4cccc(C(F)(F)F)c4)n3n2)CC1  remaining activity (enzyme activity; inhibitor; 1 µM): 88.5%
O=c1cc(-c2cccc3c2Sc2ccccc2S3)oc(N2CCOCC2)c1  remaining activity (enzyme activity; inhibitor; 0.5 µM): 84.9%
CCC(=N\O)/C(C)=C/c1ccc(F)cc1  remaining binding (cell-free assay; competition with immobilised ligand; 1 µM): 80%
CNc1cccc2cc(C(=O)Nc3ccc(C(=O)O)cc3)c(=O)[nH]c12  inhibition (enzyme activity; inhibitor; 10 µM): -7.3%
O=C(NS(=O)(=O)c1ccc(NCC2CCOCC2)c([N+](=O)[O-])c1)c1ccc(N2CCN(Cc3ccc(C(F)(F)F)cc3-c3ccc(Cl)cc3)CC2)cc1Oc1cnc2[nH]ccc2c1  remaining binding (cell-free assay; competition with immobilised ligand; 1 µM): 97%
O=C(Nc1cnn(-c2csc(C(=O)NC3COC3)c2)c1)Nc1c(F)cccc1Cl  remaining activity (enzyme activity; inhibitor; 5 µM): 58.5%
Cc1ccc(C(=O)NCc2ccsc2)cc1C#Cc1cn(C(C)C)c2ncnc(N)c12  activity vs control (enzyme activity; inhibitor; 1 µM): 81%
O=C1Nc2ccc(Cl)cc2C1=Cc1cc(Cl)c(O)c(Cl)c1  remaining signal (cell-free assay; 0.5 µM): 78.6%
O=C(NCc1ncc(C(F)(F)F)cc1Cl)c1ccc2c(c1)C1(CCS(=O)(=O)CC1)[C@@H](C1CC1)N2S(=O)(=O)c1ccc(F)cc1  remaining binding (cell-free assay; competition with immobilised ligand; 1 µM): 80%
N#CCCc1ccc2c(c1)-c1[nH]c3ccc([N+](=O)[O-])cc3c1CC(=O)N2  remaining signal (cell-free assay; 0.5 µM): 83.6%
Cc1cc(NC(=O)c2cccc3cc(-c4cccc5[nH]nc(N)c45)ccc23)ccc1F  activity vs control (enzyme activity; inhibitor; 0.1 µM): 83%
